Data published in ChEMBL document CHEMBL1148736, “N-Acylthiadiazolines, a new class of liver X receptor agonists with selectivity for LXRbeta” (J Med Chem, 2007).
Active and inactive are the calls of the source. No cut-off for these calls is given here.

Columns and labels:
[1] = molecular target: T1, Oxysterols receptor LXR-alpha (Homo sapiens) (UniProt Q13133); test: Displacement of [3H]T-0901317 from GAL-linked human LXRalpha expressed in THP1 cells at 20 uM by SPA relative to GW-3965; assay type: cell-based; settings: THP-1
T1 sequence (whole entry): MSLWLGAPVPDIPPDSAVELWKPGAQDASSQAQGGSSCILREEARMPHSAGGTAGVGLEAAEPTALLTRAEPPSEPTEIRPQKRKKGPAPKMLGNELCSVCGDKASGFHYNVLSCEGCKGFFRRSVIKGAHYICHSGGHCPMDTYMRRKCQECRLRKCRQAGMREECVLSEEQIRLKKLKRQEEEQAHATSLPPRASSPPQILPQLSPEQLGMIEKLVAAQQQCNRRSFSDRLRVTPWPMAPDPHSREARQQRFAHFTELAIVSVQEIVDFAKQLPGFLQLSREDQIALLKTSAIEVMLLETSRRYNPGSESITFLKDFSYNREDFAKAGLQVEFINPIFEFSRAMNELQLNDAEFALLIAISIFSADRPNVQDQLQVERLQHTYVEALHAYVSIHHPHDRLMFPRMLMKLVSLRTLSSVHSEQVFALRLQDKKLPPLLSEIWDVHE
Outline: (§1)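 Scintillation proximity displacement with His-tagged hLXRα or hLXRβ LBD (200 ng/well) and 30 nM [3H]T0901317. Beads 0.2 mg/well in phosphate buffer with EDTA, NaCl, DTT, CHAPS, 10% glycerol. 12-point curves from 20 µM; shaken 3 h at room temperature. No-competitor wells = 100% binding; nonspecific binding without protein. Efficacy = maximal displacement relative to reference dual agonist.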

[2] = molecular target: T2, Oxysterols receptor LXR-beta (Homo sapiens) (UniProt P55055); test: Displacement of [3H]T-0901317 from GAL-linked human LXRbeta expressed in THP1 cells at 20 uM by SPA relative to GW-3965; assay type: cell-based; settings: THP-1; outline: as §1
T2 sequence (whole entry): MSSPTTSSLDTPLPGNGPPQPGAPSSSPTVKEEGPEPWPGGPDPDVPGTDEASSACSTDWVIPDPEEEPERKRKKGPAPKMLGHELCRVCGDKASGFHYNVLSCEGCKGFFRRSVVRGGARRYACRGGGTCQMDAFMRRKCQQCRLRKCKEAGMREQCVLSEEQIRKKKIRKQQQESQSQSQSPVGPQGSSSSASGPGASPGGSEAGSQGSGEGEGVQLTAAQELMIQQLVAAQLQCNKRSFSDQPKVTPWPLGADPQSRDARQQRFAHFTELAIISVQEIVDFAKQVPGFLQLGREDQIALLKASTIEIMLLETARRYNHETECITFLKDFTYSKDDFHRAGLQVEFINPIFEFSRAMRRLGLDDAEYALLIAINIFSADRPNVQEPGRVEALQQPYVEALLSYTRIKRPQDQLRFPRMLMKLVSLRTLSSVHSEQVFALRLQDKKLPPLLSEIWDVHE

[3] = molecular target: T1, Oxysterols receptor LXR-alpha (Homo sapiens); test: Agonist activity at GAL-linked human LXRalpha expressed in THP1 cells assessed as stimulation of co-activator recruitment by FRET assay relative to GW-3965; assay type: functional
Outline: (§2)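 Cell-free TR-FRET coactivator recruitment: 20 nM His-tagged hLXRα or hLXRβ, 300 nM biotinylated SRC-1 peptide, Eu-anti-His antibody, APC-streptavidin. 12-point curves from 20 µM; 1 h at 37 °C. Duplicate. %E = maximal coactivator recruitment relative to reference dual agonist in same experiment.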

[4] = molecular target: T2, Oxysterols receptor LXR-beta (Homo sapiens); test: Agonist activity at GAL-linked human LXRbeta expressed in THP1 cells assessed as stimulation of co-activator recruitment by FRET assay relative to GW-3965; assay type: functional; outline: as §2
THP-1 [5] = test: Increase in ABCA1 gene expression in THP1 cells at 1 uM relative to GW-3965; assay type: functional, Homo sapiens
Outline: (§3)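 THP-1 cells differentiated with 40 ng/mL PMA for 1 day, then switched to RPMI with 2% lipoprotein-deficient FBS. Compound added 6 h later at 1 or 10 µM in DMSO, incubated 24 h. ABCA1 mRNA by one-step TaqMan qRT-PCR, triplicate, multiplexed with 36B4; fold induction vs DMSO, expressed relative to reference dual agonist.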

THP-1 [6] = test: Increase in ABCA1 gene expression in THP1 cells at 10 uM relative to GW-3965; assay type: functional, Homo sapiens; outline: as §3
[7] = molecular target: T1, Oxysterols receptor LXR-alpha (Homo sapiens); test: Activity at human LXRalpha by Gal4 transactivation assay relative to GW-3965
Outline: (§4)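 GAL4 DBD fused to hLXRα or hLXRβ LBD in pcDNA3, co-transfected into HepG2 with luciferase reporter. Cells in DMEM with 10% lipoprotein-deficient FBS, 7.5 µM lovastatin, 100 µM mevalonic acid. Ligand added 24 h post-transfection as 11-point curves from 10 µM; luciferase read after 16 h. Run in quadruplicate. %E = max fold induction vs max fold induction of reference dual agonist in same experiment.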

[8] = molecular target: T2, Oxysterols receptor LXR-beta (Homo sapiens); test: Activity at human LXRbeta by Gal4 transactivation assay relative to GW-3965; outline: as §4
Hepatocyte = test: Induction on FAS gene expression in human primary hepatocytes at 1 uM; assay type: functional, cell-based
Outline: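 Primary human hepatocytes treated with 1 µM compound; FAS mRNA measured by TaqMan-based qRT-PCR.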

[9] = molecular target: T3, Oxysterols receptor LXR-alpha (Homo sapiens, UniProt Q13133); test: Agonist activity at GAL-linked human LXRalpha expressed in THP1 cells assessed as stimulation of coactivator recruitment by FRET assay; assay type: functional; outline: as §2
T3 sequence (Q13133 whole entry): T1 sequence (whole entry)

[10] = molecular target: T4, Oxysterols receptor LXR-beta (Homo sapiens, UniProt P55055); test: Agonist activity at GAL-linked human LXRbeta expressed in THP1 cells assessed as stimulation of co-activator recruitment by FRET assay; assay type: functional; outline: as §2
T4 sequence (P55055 whole entry): T2 sequence (whole entry)

Macrophage = test: Induction of APO-AI-dependent cholesterol efflux in mouse macrophages; assay type: functional, cell-based
Outline: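 Peritoneal macrophages labelled 24 h with [3H]cholesterol (1.0 µCi/mL) plus ACAT inhibitor 58-035 (2 µg/mL), with compound. Then 2–4 h equilibration in label-free medium with compound. Efflux for 4 h into DMEM/0.2% BSA with or without apoAI (15 µg/mL). apoAI-dependent efflux = medium radioactivity as % of total cell plus medium. Triplicate.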

[11] = molecular target: T3, Oxysterols receptor LXR-alpha; test: Activity at human LXRalpha by Gal4 transactivation assay; outline: as §4
[12] = molecular target: T4, Oxysterols receptor LXR-beta; test: Activity at human LXRbeta by Gal4 transactivation assay; outline: as §4
Liver [13] = test: Effect on ABCA1 gene expression in C57BL/6 mouse liver; assay type: functional, tissue-based
Outline: (§5)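 Male C57BL/6 mice, 10 weeks old, chow-fed, gavaged daily with vehicle or compound (20–200 mpk) for 3 days. Fasted overnight before the last dose; killed 3 h later. Tissue RNA analysed by TaqMan qRT-PCR.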

[14] = AUC in C57BL/6 mouse at 5 mg/kg, iv; assay type: ADME, organism-based; parameters: dose 5 mg/kg, route intravenous; settings: plasma
Outline: (§6)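 Mouse PK study, IV and PO; compound formulated at 2.5 mg/mL in PEG300/Tween 80 (4:1). IV dose 5 mpk (AUC, Cmax, clearance, Vss); oral dose 20 mpk (AUC, Cmax, bioavailability, t1/2).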

[15] = AUC in C57BL/6 mouse at 20 mg/kg, po; assay type: ADME, organism-based; parameters: dose 20 mg/kg, route oral; settings: plasma; outline: as §6
Liver [16] = test: Effect on SREBP1c gene expression in C57BL/6 mouse liver; assay type: functional, tissue-based; outline: as §5
[17] = Cmax in C57BL/6 mouse at 5 mg/kg, iv; assay type: ADME, organism-based; parameters: dose 5 mg/kg, route intravenous; settings: in vivo; outline: as §6
[18] = Clearance in C57BL/6 mouse at 5 mg/kg, iv; assay type: ADME, organism-based; parameters: dose 5 mg/kg, route intravenous; settings: in vivo; outline: as §6
[19] = Volume of distribution at steady state in C57BL/6 mouse at 5 mg/kg, iv; assay type: ADME, organism-based; parameters: dose 5 mg/kg, route intravenous; settings: in vivo, read-out: Vss; outline: as §6
[20] = Cmax in C57BL/6 mouse at 20 mg/kg, po; assay type: ADME, organism-based; parameters: dose 20 mg/kg, route oral; settings: in vivo; outline: as §6
[21] = Bioavailability in C57BL/6 mouse at 20 mg/kg, po; assay type: ADME, organism-based; settings: in vivo; outline: as §6
[22] = Half life in C57BL/6 mouse at 20 mg/kg, po; assay type: ADME, organism-based; parameters: dose 20 mg/kg, route oral; settings: in vivo; outline: as §6

| SMILES | Efficacy [1] | Efficacy [2] | Efficacy [3] | Activity (THP-1 [5]) | Activity (THP-1 [6]) | Efficacy [7] | Efficacy [8] | EC50 [9] | EC50 [10] | Efficacy [4] | further results |
| --- | --- | --- | --- | --- | --- | --- | --- | --- | --- | --- | --- |
| COc1cccc([C@@H]2SC(c3ccc(Cl)cc3)=NN2C(=O)c2c(F)cc(F)cc2F)c1OC | < 15% | < 15% | < 15% | 0% | 0% | < 15% | < 15% | – | – | – | Activity [4]: < 15% |
| O=S(=O)(c1ccccc1)N(CC(F)(F)F)c1ccc(C(O)(C(F)(F)F)C(F)(F)F)cc1 | – | – | – | – | – | – | – | – | – | – | Activity (Hepatocyte): Active |
| COc1cccc([C@H]2SC(c3ccc(Cl)cc3)=NN2C(=O)c2c(F)cc(F)cc2F)c1OC | 80% | 100% | 64% | 39% | 60% | 41% | 98% | 1600 nM | 67 nM | 94% | Activity (Macrophage): Active; EC50 [11]: 346 nM; EC50 [12]: 63 nM |
| O=C(O)Cc1cccc(OCCCN(Cc2cccc(C(F)(F)F)c2Cl)CC(c2ccccc2)c2ccccc2)c1 | 100% | 100% | 100% | 100% | 100% | 100% | 100% | 97 nM | 27 nM | 100% | Activity (Hepatocyte): Active; EC50 [11]: 66 nM; EC50 [12]: 4 nM |
| COc1cccc(C2SC(c3ccc(F)cc3)=NN2C(=O)c2cc(F)ccc2C)c1OC (stereo not drawn) | – | – | 46% | 21% | 32% | – | – | 2400 nM | 140 nM | 90% | – |
| O=C(c1c(F)cc(F)cc1F)N1N=C(c2ccc(Cl)cc2)SC1c1cccc2c1OC(F)(F)O2 (stereo not drawn) | – | – | 71% | 35% | 61% | – | – | 3900 nM | 800 nM | 74% | – |
| COc1cccc(C2SC(c3ccc(F)cc3)=NN2C(=O)c2c(F)cc(F)cc2F)c1OC (stereo not drawn) | – | – | 62% | 42% | 53% | – | – | 1400 nM | 76 nM | 98% | Activity (Liver [13]): inactive; AUC [14]: 35700 ng·h/mL; AUC [15]: 16800 ng·h/mL; Activity (Liver [16]): inactive; Cmax [17]: 70.9 µM; clearance [18]: 2.26 mL/min/kg; Vd [19]: 0.44 L/kg; Cmax [20]: 6.9 µM; bioavailability [21]: 11%; half-life [22]: 4.5 h |
